Bioassay records as filed in PubChem.
Calb FLC: C. albicans growth modulation with fluconazole. C. albicans CaCi-2 (fluconazole-resistant clinical isolate) + fluconazole, Alamar Blue growth, 48 h. growth inhibition, % (no concentration beside the values). hit rate 0.57% among 300,000. AID 1979;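 active means growth inhibition above about 58% in most replicates, limit read from the data, passing the limit was not always enough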;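 further: all wells also contain fluconazole at 8 µg/ml as a sub-toxic cotreatment; 0% = median of DMSO wells and 100% = median of geldanamycin control wells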
ATG4B inhibitor: ATG4B (human) cysteine protease inhibition; AID 504462; ATG4B cleavage of LC3-PLA2, NBD-HPC fluorescence, 1 h; inhibition, % at 8.33 µM; hit rate 0.51% among 340,000; Q9Y4P1; in the data active means inhibition above about 40%
Target sequence (Q9Y4P1 whole entry, looked up): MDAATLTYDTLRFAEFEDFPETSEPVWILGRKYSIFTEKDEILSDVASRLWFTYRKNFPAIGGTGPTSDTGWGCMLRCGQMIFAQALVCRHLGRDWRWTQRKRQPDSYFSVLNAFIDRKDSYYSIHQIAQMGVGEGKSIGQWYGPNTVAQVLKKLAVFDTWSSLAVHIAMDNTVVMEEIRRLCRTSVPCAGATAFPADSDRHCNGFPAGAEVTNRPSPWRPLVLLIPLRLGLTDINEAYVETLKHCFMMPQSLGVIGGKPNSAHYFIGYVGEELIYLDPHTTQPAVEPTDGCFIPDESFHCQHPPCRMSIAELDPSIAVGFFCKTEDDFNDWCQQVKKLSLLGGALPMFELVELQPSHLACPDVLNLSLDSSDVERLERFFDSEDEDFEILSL
UCH37 inh: blocks the human deubiquitinase UCH37 | hit rate 0.33% among 330,000 | AID 588478 | inhibition, % (test concentration not listed) | Q9Y5K5 | purified proteasome/UCH37, Ub-AMC cleavage fluorescence;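 active means mean inhibition over replicate wells above about 20%, limit read from the data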;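 further: 0% = compound-free wells with enzyme and 100% = wells lacking proteasome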
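Material: human UCH37 enzyme supplied as purified proteasome complex / Amount: 0.15 nM proteasome as dispensed / Buffer or medium: pH 7.4 Tris-HCl (50 mM) with ovalbumin, ATP-MgCl2, DTT / Times: preincubation 30 min, reaction 25 min, room temperature / Technique: AMC fluorescence from Ub-AMC cleavage, excitation 355 nm, emission 460 nm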
ALR H2O2 inh: human ALR oxidase inhibition via reduced H2O2; purified ALR, DTT oxidation, H2O2 HRP-luminol luminescence; AID 485317; inhibition, % (concentration not given with the values); P55789; hit rate 3.8% among 290,000;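 active means mean replicate inhibition above about 79%, with every replicate also reaching it, limit read from the data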
Target sequence (P55789 whole entry, looked up): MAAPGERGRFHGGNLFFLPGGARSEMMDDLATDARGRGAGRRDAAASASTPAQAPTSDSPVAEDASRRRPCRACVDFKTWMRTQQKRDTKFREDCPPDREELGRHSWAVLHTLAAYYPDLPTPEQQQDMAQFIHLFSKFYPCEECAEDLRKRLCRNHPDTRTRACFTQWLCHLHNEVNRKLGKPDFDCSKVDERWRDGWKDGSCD
NLRP3 yeast inh: inhibitors of NALP3 inflammasome in yeast; AID 2825; Yeast reconstituted NLRP3/ASC/caspase-1, beta-gal luminescence, 24 h; hit rate 0.39% among 330,000; inhibition, % at 10 µM;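 active means inhibition of 50% or more; inactive means inhibition below 50%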;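 further: plate controls were induced DMSO wells for no effect and uninduced yeast grown without galactose for full effect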
NALP1 yeast inh: NALP1 inhibition. hit rate 0.61% among 280,000. inhibition, % at 10 µM. S. cerevisiae NALP1/ASC/caspase-1 growth, X-gal OD620, 72 h; in the data active means inhibition mostly above about 24%, no sharp cut-off; inactive means mostly below about 32%
UCH37 confirm: reconfirmed inhibitor of human deubiquitinase UCH37; hit rate 27% among 480; AID 624100; shares compounds with UCH37 inh; Proteasome-bound UCH37, Ub-AMC cleavage fluorescence; inhibition, % at 20 µM;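 active means average inhibition over replicates above about 50%, so the earlier screening hit is confirmed, limit read from the data; inactive means the rest, counted as false positives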;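 further: based on cleavage rate fitted by regression over a 30 min kinetic read; 0% = proteasome plus Ub-AMC and 100% = Ub-AMC without proteasome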
Active calls of the source: *; ? = inconclusive; nt = not tested or not shown. Shown are actives, neighbours in structure and some others; about 4.8% of the full set was active somewhere.

SMILES	Calb FLC	ATG4B inhibitor	UCH37 inh	ALR H2O2 inh	NLRP3 yeast inh	NALP1 yeast inh	UCH37 confirm
CCN(CC)c1ccc(/C=C(/C#N)C(=O)NC(C)C)o1	-20	-3	29*	99*	13	5	28
O=c1cc(-c2ccco2)nc(-c2cccs2)o1	1	1	43*	16	-2	-14	19
CC12CCC(CC1=NO)C2(C)C (configuration not stated)	nt	nt	1	nt	nt	nt	nt
CC(=NNc1ccc(S(N)(=O)=O)cc1[N+](=O)[O-])c1ccc2c(c1)OCO2	nt	nt	5	nt	nt	nt	nt
NC(=NOC(=O)Cc1ccccc1[N+](=O)[O-])c1ccncc1	nt	nt	-1	nt	nt	nt	nt
CCOC(=O)c1ccc2nc(C)c(CC)c(Cl)c2c1	15	-15	6	2	22	16	nt
O=C(c1ccco1)[C@@H]1[C@@H]2C(=O)N(c3ccccc3)C(=O)[C@@H]2C2c3ccccc3C=CN21 (some centres not stated)	4	12	64*	6	13	-25	5
CCC(C)Sc1cc(-c2nc3ccc(Cl)cn3c2NC2CCCCC2)ccc1OC (configuration not stated)	nt	8	-47	nt	19	nt	nt
CC[n+]1c(/C=C/c2c[nH]c3ccccc23)ccc2cc(C)ccc21	nt	15	29*	nt	33	-4	42
O=C1C=C(N2CCCCC2)c2ccccc2C1=O	-18	14	90*	-4	7	nt	147*
CC(=NN=C(N)SC1CC(=O)N(c2ccccc2)C1=O)c1cccs1 (configuration not stated)	nt	nt	8	nt	nt	nt	nt
Cn1cnc([N+](=O)[O-])c1S(=O)(=O)c1ccc(Cl)cc1	5	0	49*	nt	nt	80*	13
CCCOc1ccc(/C(O)=C2/C(=O)C(=O)N(CCN(C)C)C2c2ccc(O)c(OC)c2)cc1 (configuration not stated)	nt	2	22*	nt	nt	-3	-6
CC(C)(C)NC(=S)NN=Cc1cc(Br)c(O)c(Br)c1	nt	nt	-34	nt	nt	nt	nt
Cc1ccc(C(C(=O)NC2CCCC2)N(Cc2ccc3c(c2)OCO3)C(=O)Cc2cccs2)cc1 (configuration not stated)	nt	4	36*	0	1	5	-13
CCc1ccc(NC(=O)c2cnn(-c3ccccc3)c2C2CCNCC2)cc1	-11	-17	4	-4	-1	-15	nt
Cn1c(=O)c(C(=O)CCl)c(N)n(CC2CC2)c1=O	nt	2	6	18	10	17	nt
O=C(CCN1CCCCO1)N1CCCC(Nc2ccc(F)c(F)c2)C1 (configuration not stated)	-3	0	1	23	15	6	nt
CON=Cc1ccc(N2CCCC2)c([N+](=O)[O-])c1	nt	nt	4	nt	nt	nt	nt
COc1cccc(C=NNC(=O)CC(=O)NCCc2ccccc2)c1OC	nt	nt	-9	nt	nt	nt	nt
Cn1cccc1C=NNC(=O)Cc1cccs1	nt	nt	4	nt	nt	nt	nt
CC(=O)C(C(C)=O)C1(O)C(=O)c2ccccc2C1=O	-3	12	70*	34	0	36	78*
CC1(C)CCCC2=C1CC1C(=O)N(Cc3cccnc3)C(=O)C1C2 (configuration not stated)	14	-3	39*	-9	5	5	46
O=[N+]([O-])c1cc([N+](=O)[O-])c2oc(-c3ccccc3)c(Br)c2c1O	?	29	27*	nt	nt	16	71*
Cc1cc(C)c(S(=O)(=O)N=C2C=C(SCC(=O)O)C(=O)c3ccccc32)cc1C	nt	nt	49*	nt	nt	nt	82*
SMILES	Calb FLC	ATG4B inhibitor	UCH37 inh	ALR H2O2 inh	NLRP3 yeast inh	NALP1 yeast inh	UCH37 confirm
Cc1ccc(NC2=C(N3CCOCC3)C(=O)c3ccccc3C2=O)cc1	39	8	28*	8	21	34	26
Fc1cccc(C=NNC(=S)Nc2ccccc2Cl)c1	nt	nt	7	nt	nt	nt	nt
CCOC(=O)C1=C(COC(=O)c2ccc([N+](=O)[O-])s2)NC(=O)NC1C (configuration not stated)	nt	-9	83*	-12	18	nt	27
COc1ccc(N(C(=O)c2ccc(Cl)cc2)C2=CC3CCC(C2)N3C)cc1 (configuration not stated)	1	0	42*	-21	20	8	0
Cc1oc(N=Cc2ccccc2)c(C#N)c1C	nt	nt	2	nt	nt	nt	nt
COc1cc(OC)c2c(c1)C(=O)c1cc(OC)cc(OC)c1C2=O	-7	3	43*	-3	11	-9	31
NS(=O)(=O)c1ccc(NC(=O)CSc2ncnc3ccccc23)cc1	-26	-12	2	-4	-21	5	nt
ON=Cc1ccc2cccc(OCc3ccccc3)c2n1	nt	nt	-50	nt	nt	nt	nt
COc1cccc(C(=O)Nc2nc3ccccc3[nH]2)c1	-10	0	-5	-1	30	1	nt
NC(=O)C1CCN(C2=C(NS(=O)(=O)c3ccc(Cl)cc3)C(=O)c3ccccc3C2=O)CC1	33	32	33*	nt	7	33	30
CCC(=O)N(C1=C(NC(C)C)C(=O)c2ccccc2C1=O)C(C)C	31	-7	46*	-18	24	-2	22
CC1(C)C(c2ccc(Cl)cc2)=[N+]([O-])C2(CCCCC2=NO)N1O (configuration not stated)	nt	nt	5	nt	nt	nt	nt
CC(=NNC(=O)c1ccccc1)C(=O)O	nt	nt	0	nt	nt	nt	nt
Cn1[nH]c(-c2ccccc2)c(C=NO)c1=O	nt	nt	2	nt	nt	nt	nt
C=CCn1c(SCC(N)=O)nnc1-c1ccccc1O	1	0	0	3	-6	-16	nt
CCOC(=O)N1CCN(C2=C(NS(=O)(=O)c3ccc(C)cc3)C(=O)c3ccccc3C2=O)CC1	-7	-1	42*	-7	5	-2	53*
O=[N+]([O-])c1cc(F)c2cccnc2c1O	61	-3	29*	22	0	27	48
CC(NC(=O)COC(=O)c1ccc([N+](=O)[O-])s1)c1ccccc1 (configuration not stated)	2	-19	33*	-8	13	41	12
O=C(NCC1CCCO1)c1cc2c([nH]c3ccccc32)c(-c2cccc(Cl)c2)n1 (configuration not stated)	4	-15	-37	2	5	10	nt
O=C(COC(=O)c1ccc([N+](=O)[O-])s1)NNC(=O)c1ccccc1	nt	2	80*	-87	17	nt	19
CCN(CC)c1nc(N)c2c(N)nc3c(c2c1C#N)CC(c1ccccc1)O3 (configuration not stated)	64	12	-172	-2	2	-7	nt
COc1ccc(/C=C/C(=O)Nc2cc(C)on2)cc1	2	-6	1	-1	32	36	nt
Cc1ccc2nsnc2c1NS(=O)(=O)c1c(C)ccc2nsnc12	-7	-3	10	-14	24	8	nt
